Data reported in ChEMBL document CHEMBL5715959, “Inhibition of histone methyltransferase EZH2 in Schistosoma mansoni in vitro by GSK343 reduces egg laying and decreases the expression of genes implicated in DNA replication and noncoding RNA metabolism” (2018).

Tested on: Schistosoma mansoni
Test: Cytotoxicity against juvenile Schistosoma mansoni assessed as decrease in viability at 50 uM incubated for 48 hrs by CellTiter-Glo Luminescent assay relative to control
Type: functional
Procedure, shortened: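 Perfused juvenile worms cultured in supplemented RPMI (10% FBS, 37°C, 5% CO2), exposed 24 or 48 h to compound or 0.1% DMSO. Total parasite ATP read by luminescence, given as % of vehicle; three replicate experiments of 10 juveniles each, mean ± SD.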

Structure (SMILES): CCCc1cc(C)[nH]c(=O)c1CNC(=O)c1cc(-c2ccnc(N3CCN(C)CC3)c2)cc2c1cnn2C(C)C
- Activity: 70%
